Each block holds one molecule with its values, some of them ahead of it.
Assays:
Rattus norvegicus [1] = assay: Oral diuretic activity was evaluated by measuring Na+ excretion in Rat at 9 mg/kg […] ( 0-5 hr); assay type: ADME, organism-based, Urine; set-up: dose 9 mg/kg; conditions: in vivo, ip
In short: (§1)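 Female Charles-River rats (150–170 g) were kept overnight on a sugar diet with water ad libitum. Compound was dissolved in DMF, then diluted with water containing Tween 80 (3 drops/100 mL) to a final 4% DMF, and given po in 5.0 mL. Rats were housed three per metabolism cage. Urine from 0–5 h was analysed for Na+, K+ and Cl−, with concurrent placebo controls. Values are mequiv × 100 per cage, geometric mean of three cages per dose.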

Canis familiaris [2] = assay: Oral diuretic activity was evaluated by measuring Na+ excretion in dog at 10 mg/kg after […] ( 0-6 hr); assay type: ADME, organism-based, Canis lupus familiaris, Urine; set-up: dose 10 mg/kg; conditions: in vivo
In short: (§2)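 Dogs; spontaneous urine was pooled with bladder urine drained by catheter at the end of 6 h. Urine volume was measured, and aliquots were assayed for Na+, K+ and Cl− by standard methods. Values are geometric means, expressed as mequiv over 0–6 h.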

Canis familiaris [3] = assay: Oral diuretic activity was evaluated by measuring Na+ excretion in dog at 1 mg/kg after ip administration ( 0-6 hr); assay type: ADME, organism-based, Canis lupus familiaris, Urine; set-up: dose 1 mg/kg, route intraperitoneal; conditions: in vivo
In short: (§3)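 Spontaneous urine was pooled with bladder urine collected by catheterization at 6 h. Volume was measured and Na+, K+ and Cl− were determined by standard methods. Values are geometric means.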

Canis familiaris [4] = assay: Oral diuretic activity was evaluated by measuring Na+ excretion in dog at 20 mg/kg after […] ( 0-6 hr); assay type: ADME, organism-based, Canis lupus familiaris, Urine; set-up: dose 20 mg/kg; conditions: in vivo; in short: as §2
Canis familiaris [5] = assay: Oral diuretic activity was evaluated by measuring K+ excretion in dog at 5 mg/kg after ip administration ( 0-6 hr); assay type: ADME, organism-based, Canis lupus familiaris, Urine; set-up: dose 5 mg/kg, route intraperitoneal; conditions: in vivo; in short: as §3
Rattus norvegicus [6] = assay: Oral diuretic activity was evaluated by measuring Na+ excretion in Rat at 27 mg/kg after […] ( 0-5 hr); assay type: ADME, organism-based, Urine; set-up: dose 27 mg/kg; in short: as §1
Rattus norvegicus [7] = assay: Oral diuretic activity was evaluated by measuring Na+ excretion in Rat at 81 mg/kg […] ( 0-5 hr); assay type: ADME, organism-based, Urine; set-up: dose 81 mg/kg; in short: as §1
Canis familiaris [8] = assay: Oral diuretic activity was evaluated by measuring Na+ excretion in dog at 5 mg/kg after ip administration ( 0-6 hr); assay type: ADME, organism-based, Canis lupus familiaris, Urine; set-up: dose 5 mg/kg, route intraperitoneal; conditions: in vivo
In short: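 Urine collected over 0–6 h: spontaneous voids were pooled with bladder urine taken by catheterization at 6 h. Urine volume was measured, and aliquots were analysed for Na+, K+ and Cl− by standard methods. Electrolyte excretion is reported as geometric means.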

Rattus norvegicus [9] = assay: Oral diuretic activity was evaluated by measuring K+ excretion in Rat at 3 mg/kg after […] ( 0-5 hr); assay type: ADME, organism-based, Urine; set-up: dose 3 mg/kg
In short: (§4)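 Female Charles-River rats (150–170 g) were kept overnight on a sugar diet with water ad libitum. Test substance was dissolved in DMF and diluted with water containing Tween 80 to a final 4% DMF vehicle, then given po in 5.0 mL. Rats were housed three per metabolism cage, and 0–5 h urine was assayed for Na⁺, K⁺ and Cl⁻ alongside concurrent placebo groups. Values are mequiv × 100 per cage, geometric means of three cages per dose.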

Rattus norvegicus [10] = assay: Oral diuretic activity was evaluated by measuring K+ excretion in Rat at 81 mg/kg […] ( 0-5 hr); assay type: ADME, organism-based, Urine; set-up: dose 81 mg/kg; in short: as §4
Rattus norvegicus [11] = assay: Oral diuretic activity was evaluated by measuring K+ excretion in Rat at 9 mg/kg […] ( 0-5 hr); assay type: ADME, organism-based, Urine; set-up: dose 9 mg/kg; in short: as §4
Canis familiaris [12] = assay: Oral diuretic activity was evaluated by measuring K+ excretion in dog at 10 mg/kg after ip administration ( 0-6 hr); assay type: ADME, organism-based, Canis lupus familiaris, Urine; set-up: dose 10 mg/kg, route intraperitoneal; conditions: in vivo; in short: as §3
Canis familiaris [13] = assay: Oral diuretic activity was evaluated by measuring K+ excretion in dog at 1 mg/kg after ip administration ( 0-6 hr); assay type: ADME, organism-based, Canis lupus familiaris, Urine; set-up: dose 1 mg/kg, route intraperitoneal; conditions: in vivo; in short: as §3
Canis familiaris [14] = assay: Oral diuretic activity was evaluated by measuring K+ excretion in dog at 20 mg/kg after ip administration ( 0-6 hr); assay type: ADME, organism-based, Canis lupus familiaris, Urine; set-up: dose 20 mg/kg, route intraperitoneal; conditions: in vivo; in short: as §3
Rattus norvegicus [15] = assay: Evaluated for salidiuretic activity measured as sodium ion excretion in Rat, administered orally at a dose of 50 mg/kg; assay type: functional, Urine; set-up: unit not given beside the values; conditions: route oral
In short: (§5)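 Female Charles-River rats (150–170 g), overnight on sugar diet with water ad libitum. Compound dissolved in DMF, diluted with water containing Tween 80 (final 4% DMF), given po in 5.0 mL; concurrent vehicle placebo. Three rats per metabolism cage; 0–5 h urine analysed for Na+, K+, Cl-. Values: mequiv × 100 per cage, geometric means of three cages per dose; scored 0–6 by Na+.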

[16] = Compound administered orally at a dose of 5 mg/kg was evaluated for salidiuretic activity measured as sodium ion excretion in Rat; assay type: organism-based; set-up: dose 5 mg/kg; conditions: Urine; in short: as §5
Rattus norvegicus [17] = assay: Compound administered orally at a dose of 81 mg/kg was evaluated for salidiuretic activity measured as sodium ion excretion in Rat; assay type: ADME, organism-based, Urine; set-up: dose 81 mg/kg, route oral; unit not given beside the values; conditions: in vivo, po; in short: as §5
Canis familiaris [18] = assay: Oral diuretic activity was evaluated by measuring Cl- excretion in dog at 5 mg/kg after […] ( 0-6 hr); assay type: ADME, organism-based, Canis lupus familiaris, Urine; set-up: dose 5 mg/kg, route intraperitoneal; conditions: in vivo
Rattus norvegicus [19] = assay: Oral diuretic activity was evaluated by measuring K+ excretion in Rat at 27 mg/kg after […] ( 0-5 hr); assay type: ADME, organism-based, Urine; set-up: dose 27 mg/kg; conditions: in vivo; in short: as §4
Canis familiaris [20] = assay: Compound administered intravenously at a dose of 5 mg/kg was evaluated for salidiuretic activity measured as sodium ion excretion in Dog; Value ranges from 800-899; assay type: ADME, organism-based, Canis lupus familiaris, Urine; set-up: dose 5 mg/kg, route intravenous; unit not given beside the values; conditions: in vivo, iv
In short: (§6)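 Conditioned female mongrel dogs, postabsorptive, water-loaded (500 mL po) 1 h before sodium pentobarbital anesthesia (30 mg/kg iv). Bladder catheter; creatinine 4 g sc; phosphate–mannitol buffer pH 7.4 infused (3.0 mL/min) throughout. […] Urine Na+ measured; response scored 0–6.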

[21] = Evaluated for salidiuretic activity measured as sodium ion excretion in Rat, administered orally at a dose of 16.5 mg/kg; assay type: organism-based; set-up: dose 16.5 mg/kg; conditions: Urine; in short: as §5
Rattus norvegicus [22] = assay: Oral diuretic activity was evaluated by measuring Cl- excretion in Rat at 27 mg/kg after […] ( 0-5 hr); assay type: ADME, organism-based, Urine; set-up: dose 27 mg/kg, route intraperitoneal; conditions: in vivo
Rattus norvegicus [23] = assay: Oral diuretic activity was evaluated by measuring Cl- excretion in Rat at 3 mg/kg after […] ( 0-5 hr); assay type: ADME, organism-based, Urine; set-up: dose 3 mg/kg, route intraperitoneal; conditions: in vivo
Rattus norvegicus [24] = assay: Oral diuretic activity was evaluated by measuring Cl- excretion in Rat at 9 mg/kg […] ( 0-5 hr); assay type: ADME, organism-based, Urine; set-up: dose 9 mg/kg; conditions: in vivo; in short: as §4
Canis familiaris [25] = assay: Oral diuretic activity was evaluated by measuring Cl- excretion in dog at 10 mg/kg after […] ( 0-6 hr); assay type: ADME, organism-based, Canis lupus familiaris, Urine; set-up: dose 10 mg/kg, route intraperitoneal; conditions: in vivo
Canis familiaris [26] = assay: Oral diuretic activity was evaluated by measuring Cl- excretion in dog at 1 mg/kg after […] ( 0-6 hr); assay type: ADME, organism-based, Canis lupus familiaris, Urine; set-up: dose 1 mg/kg, route intraperitoneal; conditions: in vivo
Canis familiaris [27] = assay: Oral diuretic activity was evaluated by measuring Cl- excretion in dog at 20 mg/kg after […] ( 0-6 hr); assay type: ADME, organism-based, Canis lupus familiaris, Urine; set-up: dose 20 mg/kg, route intraperitoneal; conditions: in vivo
Rattus norvegicus [28] = assay: Maximum fall in mean arterial blood pressure was measured in SH rats when compound was administered at 20 mg/kg perorally; assay type: functional; conditions: route oral
Rattus norvegicus [29] = assay: Oral diuretic activity was evaluated by measuring Cl- excretion in Rat at 81 mg/kg after […] ( 0-5 hr); assay type: ADME, organism-based, Urine; set-up: dose 81 mg/kg, route intraperitoneal; conditions: in vivo
Rattus norvegicus [30] = assay: Oral diuretic activity was evaluated by measuring Na+ excretion in Rat at 3 mg/kg […] ( 0-5 hr); assay type: ADME, organism-based, Urine; set-up: dose 3 mg/kg; conditions: in vivo, ip; in short: as §1
Canis familiaris [31] = assay: Compound administered intravenously at a dose of 5 mg/kg was evaluated for salidiuretic activity measured as sodium ion excretion in Dog; act above 5 mg/kg; assay type: ADME, organism-based, Canis lupus familiaris, Urine; conditions: in vivo, iv; in short: as §6

Diuretic activity (Rattus norvegicus [1]): 0.94
Diuretic activity (Canis familiaris [2]): 20.64
Diuretic activity (Canis familiaris [3]): 5.25
Diuretic activity (Canis familiaris [4]): 37.25
Diuretic activity (Canis familiaris [5]): 4.5
Diuretic activity (Rattus norvegicus [6]): 1.89
Diuretic activity (Rattus norvegicus [7]): 2.77
Diuretic activity (Canis familiaris [8]): 14.75
Diuretic activity (Rattus norvegicus [9]): 0.25
Diuretic activity (Rattus norvegicus [10]): 0.6
Diuretic activity (Rattus norvegicus [11]): 0.32
Diuretic activity (Canis familiaris [12]): 5
Diuretic activity (Canis familiaris [13]): 2.25
Diuretic activity (Canis familiaris [14]): 8.25
Diuretic activity (Rattus norvegicus [17]): 2.9
Diuretic activity (Canis familiaris [18]): 19.63
Diuretic activity (Rattus norvegicus [19]): 0.45
Diuretic activity (Canis familiaris [20]): 800
Diuretic activity (Rattus norvegicus [22]): 2.36
Diuretic activity (Rattus norvegicus [23]): 0.46
Diuretic activity (Rattus norvegicus [24]): 1.19
Diuretic activity (Canis familiaris [25]): 27.27
Diuretic activity (Canis familiaris [26]): 6.5
Diuretic activity (Canis familiaris [27]): 50.25
Diuretic activity (Rattus norvegicus [29]): 3.47
Diuretic activity (Rattus norvegicus [30]): 0.41
SMILES: Cl.NCc1c(O)c(Cl)cc(Cl)c1Cl
Diuretic activity (Rattus norvegicus [15]): 2.4
Diuretic activity [16]: 0.5
Diuretic activity [21]: 1.4
MAP (Rattus norvegicus [28]): 18 mmHg

Diuretic activity (Rattus norvegicus [17]): 2.4
Diuretic activity (Canis familiaris [31]): active above 5 mg/kg
SMILES: NCc1cc(Cl)cc(Cl)c1O
Diuretic activity (Rattus norvegicus [15]): 1.8
Diuretic activity [16]: 0.4
Diuretic activity [21]: 0.6

Source: ChEMBL document CHEMBL1121573, “2-(Aminomethyl)phenols, a new class of saluretic agents. 1. Effects of nuclear substitution” (J Med Chem, 1980)
